Assay outcomes from PubChem BioAssay.
A selection: hits, their analogues and other compounds. The true share with any hit is near 1.1%.
FXIIa inh: blocks human coagulation factor XIIa protease activity. P00748. purified FXIIa, Boc-QGR-AMC fluorogenic substrate, 2 h. inhibition, % at 5 µM. 220,000 compounds, 0.3% hits; in the data active means inhibition above about 40%;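 further: 0% = enzyme with no compound and 100% = blank without enzyme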
Furin inh: blocks human furin protease activity; 220,000 compounds, 0.061% hits; inhibition, % at 20 µM or 30 µM; AID 463115; P09958; purified furin, fluorogenic substrate cleavage; in the data active means inhibition above about 25%
KLK5 inh: kallikrein 5 (human) inhibition. AID 873. recombinant hK5, fluorogenic AMC substrate cleavage. 210,000 compounds, 0.59% hits. inhibition, % at 5 µM. Q9Y337;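 active means inhibition of 40% or more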;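 further: 0% = enzyme controls without compound and 100% = no-enzyme blanks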
Target sequence (Q9Y337 67-293 limits assumed): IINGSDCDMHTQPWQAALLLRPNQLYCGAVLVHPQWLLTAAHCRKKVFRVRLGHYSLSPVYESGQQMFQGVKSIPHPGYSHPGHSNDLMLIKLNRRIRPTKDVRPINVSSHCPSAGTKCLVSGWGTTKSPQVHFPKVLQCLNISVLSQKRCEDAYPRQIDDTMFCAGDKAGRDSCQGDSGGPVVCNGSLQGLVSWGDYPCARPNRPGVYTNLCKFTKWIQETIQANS
FXIa inh 1536: inhibitors of human coagulation factor XIa; P03951; purified FXIa, Boc-Glu-Ala-Arg-AMC fluorogenic substrate; inhibition, % at 5 µM; 220,000 compounds, 0.14% hits; AID 798;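 active means inhibition of at least 40%; inactive means inhibition below 40%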;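 further: fluorescence of freed AMC excited at 355 nm; 0% = enzyme without compound and 100% = no enzyme blank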
thrombin 1536: blocks human thrombin protease activity | P00734 | alpha-thrombin, Boc-VPR-AMC fluorogenic substrate cleavage | inhibition, % at 5 µM | 220,000 compounds, 0.26% hits | AID 1046;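 active means inhibition at or above 40%; inactive means inhibition below 40%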;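 further: 0% = enzyme with no compound and 100% = wells without enzyme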
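Assay system: human alpha-thrombin enzyme. Reagent: Boc-VPR-AMC substrate, 15 µM final. Compound dosing: one concentration per compound, 5 µM, with 0.2% DMSO. Incubation: room-temperature reaction. Technique: AMC fluorescence, 355/460 nm. Measure: % inhibition relative to enzyme controls and enzyme-free blanks.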
Numbers without * were called inactive; . = no result given.

SMILES | FXIIa inh | Furin inh | KLK5 inh | FXIa inh 1536 | thrombin 1536
O=C(c1ccc(S(=O)(=O)N2CCCCC2)cc1)c1nnc(-c2ccc(Cl)cc2)o1 | 2 | -14 | 46* | 34 | 15
Cc1ccc(NC(=O)CC2C(=O)N(Cc3ccccc3)C(=S)N2NC(=O)c2ccccc2)c(C)c1 (stereo not given) | 8 | -17 | -2 | -3 | -8
Cc1c(C(=O)OCC2CCCO2)[nH]c2c1C(=O)CC(c1ccc(N(C)C)cc1)C2 (stereo not given) | 12 | 4 | -10 | 6 | -5
O=S(=O)(c1ccccc1Cl)N1CCC(O)(c2ccc3c(c2)OCO3)CC1 | 14 | -16 | -8 | 3 | 0
COC(=O)c1cccc(NC(=O)Nc2ccc(Cl)cc2Cl)c1 | 20 | -8 | 42* | 21 | 40
CC1=C(C(=O)OCCOc2ccccc2)C(c2ccsc2)NC(=O)N1C (stereo not given) | 38 | -18 | 34 | 54* | 8
Cc1cc(C)c2c3c(sc2n1)C(c1cccc(F)c1)C(C#N)=C(N)O3 (stereo not given) | 10 | -13 | 14 | 4 | 60*
COc1ccc(OC)c(-c2csc(NC(=O)c3ccc4c(c3)OCO4)n2)c1 | 5 | -22 | 1 | 6 | 0
COc1ccc(NC(=O)c2sccc2C)cn1 | -1 | -21 | -18 | -2 | 0
O=C(Cn1ncc2c(=O)oc3ccccc3c21)Nc1nc2ccccc2s1 | -7 | 25* | 0 | -9 | -4
COc1ccc2ncc(OC(C)=O)cc2c1 | 15 | -18 | -21 | 8 | 40*
COc1ccc(C2c3cc(OC)c(OC)cc3CCN2S(C)(=O)=O)cc1OC (stereo not given) | 46* | -7 | 11 | 25 | 29
CCN1C(=O)/C(=C\c2ccco2)C(C(=O)OC)=C1C | 43* | 0 | 10 | 25 | 3
COc1cc(OC)nc(/N=C/NO)n1 | 5 | -14 | -11 | 0 | -9
Cc1ccc(CN2CC34C=CC(O3)C(C(=O)NCc3ccco3)C4C2=O)cc1 (stereo not given) | -2 | -7 | 156* | -1 | 1
CC(C)N(Cc1ccccc1)C(=S)NC1CCCCC1 | 102* | -2 | 21 | 42* | 3
COC(=O)c1cc(NC(=O)c2ccoc2C)cc(C(=O)OC)c1 | 5 | -24 | 40* | 2 | 1
O=C(Oc1cccc2cccnc12)c1ccco1 | 13 | -7 | -18 | 3 | 1
O=C(Cn1c(NCCCO)nc2ccccc21)c1cccs1 | . | -33 | . | . | .
Cc1ccccc1C(=O)NC1CCSC1=O (stereo not given) | 23 | -10 | 17 | 50* | 11
O=C(NCCN=C1NS(=O)(=O)c2ccccc21)c1ccncc1 | 18 | -3 | -11 | 6 | 2
Cc1noc(C)c1COc1ccc(C(=O)NCc2ccccn2)cc1 | 11 | -19 | 41* | -7 | 4
CNC(=O)c1ccc(N(Cc2ccccc2)S(C)(=O)=O)cc1 | 58* | -16 | 72* | 7 | 12
CC1(C)CC(=O)C2=C(C1)N(c1cccc(Cl)c1)C(=O)NC2(C(F)(F)F)C(F)(F)F | 6 | -11 | -20 | 1 | -8
COc1cccc2cc(C(=O)N3CCC(C)CC3)c(=O)oc12 | 14 | -8 | -5 | 5 | 0
SMILES | FXIIa inh | Furin inh | KLK5 inh | FXIa inh 1536 | thrombin 1536
CCN(CC)CCNC(=O)c1ccc(NC(=O)c2cccc(S(=O)(=O)Nc3ccc(C)cc3)c2)cc1 | 22 | -21 | 20 | 101* | 15
CCCC(=O)n1nc(-c2cccnc2)nc1NCc1cccs1 | 13 | -16 | . | 7 | 100*
Cc1ccc(NC(=O)C(C)c2ccc([N+](=O)[O-])cc2)cc1Cl (stereo not given) | 25 | -12 | -6 | 18 | -9
N=C(N)c1ccc(OCCCCCOc2ccc(C(=N)N)cc2)cc1 | 46* | -16 | -1 | 10 | 25
O=C1CC(NNc2nc3ccccc3s2)C(=O)N1c1ccccc1 (stereo not given) | -4 | -11 | 2 | -1 | 1
CCCC1C(C#N)=C(N)Oc2cc(C)n(C)c(=O)c21 (stereo not given) | -1 | -19 | -3 | -6 | -8
CCOc1ccc(C2CC(=O)N(Nc3ccc([N+](=O)[O-])cc3[N+](=O)[O-])C2=O)cc1 (stereo not given) | 18 | 2 | 21 | 15 | 45*
CC(C)(C)C1CCC(OCC(O)CN2CCN(Cc3ccccc3)CC2)CC1 (stereo not given) | 13 | -7 | -6 | 3 | -7
Cc1ccc(S(=O)(=O)n2nc(-c3cccnc3)nc2N)cc1 | 18 | -17 | -12 | 8 | 4
c1ccc(-n2nnnc2CN2CCOCC2)cc1 | 14 | -18 | -1 | 8 | 0
COc1ccccc1NS(=O)(=O)c1cc(NC(=O)Nc2ccccc2)ccc1N1CCCCC1 | 22 | -4 | 53* | 12 | 19
O=C(COC(=O)CCC1CCCC1)Nc1ccc(Cl)cc1F | 4 | -18 | -3 | 0 | -6
O=C(O)CC1(CC(=O)NCc2ccncc2)CCCCC1 | 41* | -3 | 37 | 28 | 15
O=C(N/C=C\n1cnc2cc(C(F)(F)F)ccc21)c1ccc([N+](=O)[O-])cc1 | 3 | -13 | 0 | 13 | 2
CC(C)Sc1nc(SCC(=O)NCc2ccco2)c2c3c(sc2n1)COC(C)(C)C3 | 14 | -22 | 55* | 7 | 32
CN1C(=O)/C(=C2\SC(=S)N(C(CCC(=O)O)C(=O)O)C2=O)c2ccccc21 (stereo not given) | 11 | 2 | 64* | 13 | 104*
S=C(Nc1ccc(Nc2ccccc2)cc1)N1CCN(c2ncccn2)CC1 | . | -21 | -5 | -7 | -5
O=C(Cn1nnc(-c2cccs2)n1)NCCc1ccccc1 | 17 | -16 | -13 | 8 | -2
NS(=O)(=O)c1ccc(NC(=O)Nc2ccc(Cl)cc2)cc1 | 6 | -15 | 44* | 0 | -1
C[C@]12CCC(O)CC1CCC1C2CC[C@]2(C)C(c3cc(C(F)(F)F)n[nH]3)CCC12 (stereo not given in full) | 9 | -4 | 4 | 2 | -1
COc1ccccc1NC(=O)c1csc2c1CCCC2 | 2 | -19 | 63* | 1 | 3
Cc1ccc(C(=O)n2nc(-c3cccnc3)nc2N)cc1 | 94* | -19 | 74* | 48* | 82*
CC(=O)Nc1ccc(N=Nc2c(C)[nH]n(C(N)=S)c2=O)cc1 | 5 | -2 | -1 | 0 | -4
CCCS(=O)(=O)N1CCN(Cc2ccc([N+](=O)[O-])cc2)CC1 | 11 | -5 | -2 | 2 | -12
O=C(Cn1nnc(-c2ccncc2)n1)NCCc1ccccc1 | 9 | -21 | 48* | -2 | 10
CSc1c(CC(=O)NCCO)n(C)c2ccccc12 | 18 | 4 | 51* | 3 | 13
